Experimental findings from ChEMBL document CHEMBL1153602, “Photochemical electrocyclisation of 3-vinylindoles to pyrido[2,3-a]-, pyrido[4,3-a]- and thieno[2,3-a]-carbazoles: design, synthesis, DNA binding and antitumor cell cytotoxicity” (2009) are described below.

Experiment [1] deals with HT-29. The experiment is described as follows: Cell cycle arrest in human HT-29 cells assessed as accumulation at S phase at 10 uM after 24 hrs using PI staining by flow cytometry. The format is functional. Summed up: (§1)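 HT-29 cells, 3×10^5 per sample in exponential growth, were exposed to graded drug concentrations for 24 h. Cells were then trypsinised, fixed in 70% ethanol and stained 30 min in the dark with propidium iodide (50 µg/ml) plus RNase (100 µg/ml). DNA content was measured by flow cytometry, quantifying cell-cycle phases and the sub-G1 fraction.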
Background: A flow cytometer gives signals particle by particle.

The test system of experiment [2] is HT-29. In words: Cell cycle arrest in human HT-29 cells assessed as accumulation at G2/M phase at 25 uM after 24 hrs using PI staining by flow cytometry. The format is functional, cell-based. Summed up:
as §1

Experiment [3] deals with HT-29. In words: Growth inhibition of human HT-29 cells by MTS assay. The format is functional. Summed up:
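HT-29 cells, 3×10^3 per well, were seeded 24 h before treatment with compound at 1 nM–100 µM, run as 3 series of duplicate or triplicate points. After 72 h at 37 °C, MTS tetrazolium was added for 2 h and absorbance read at 492 nm. GC50 is the concentration halving cell number versus untreated control wells.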
Background: Formazan colour is commonly taken as a measure of viable cells.

Experiment [4] relates to Calf thymus DNA. The experiment is described as follows: Binding affinity to calf thymus DNA assessed as change in melting temperature at a compound to DNA molar ratio of 0.1 by UV-vis spectroscopy. The format is nucleic-acid assay. To be noted: Bos taurus. Summed up:
(§2)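 UV absorbance of DNA at 260 nm recorded every minute from 20 to 100 °C, ramping 1 °C/min in a thermostated quartz cell. Tm is taken as the midpoint of the hyperchromic transition. ΔTm = Tm(DNA+drug) − Tm(DNA alone). Calf-thymus DNA or poly(dAdT)2 was used at DNA/drug ratios from 0.1 to 1.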

Experiment [5] relates to Calf thymus DNA. The experiment is described as follows: Binding affinity to calf thymus DNA assessed as change in melting temperature at a compound to DNA molar ratio of 0.25 by UV-vis spectroscopy. The format is nucleic-acid assay. To be noted: Bos taurus. Put shortly:
as §2

Experiment [6] concerns Calf thymus DNA. The experiment is described as follows: Binding affinity to calf thymus DNA assessed as change in melting temperature at a compound to DNA molar ratio of 0.5 by UV-vis spectroscopy. It counts as nucleic-acid assay. To be noted: Bos taurus. Summed up: as §2
Experiment [7] deals with Calf thymus DNA. The experiment is described as follows: Binding affinity to calf thymus DNA assessed as change in melting temperature at a compound to DNA molar ratio of 1 by UV-vis spectroscopy. Conditions: Bos taurus. It counts as nucleic-acid assay. Put shortly: as §2
In experiment [8] the test system is Nucleic Acid. The experiment is described as follows: Binding affinity to poly(dA).poly(dT) duplex DNA assessed as change in thermal melting temperature at compound to DNA ratio of 0.1 by UV-vis spectroscopy. The format is nucleic-acid assay.
Experiment [9] deals with Nucleic Acid. In words: Binding affinity to poly(dA).poly(dT) duplex DNA assessed as change in thermal melting temperature at compound to DNA ratio of 0.25 by UV-vis spectroscopy. It counts as nucleic-acid assay.
Experiment [10] relates to Nucleic Acid. The experiment is described as follows: Binding affinity to poly(dA).poly(dT) duplex DNA assessed as change in thermal melting temperature at compound to DNA ratio of 0.5 by UV-vis spectroscopy. The format is nucleic-acid assay.
Experiment [11] relates to Nucleic Acid. In words: Binding affinity to poly(dA).poly(dT) duplex DNA assessed as change in thermal melting temperature at compound to DNA ratio of 1 by UV-vis spectroscopy. The format is nucleic-acid assay.
Experiment [12] relates to Calf thymus DNA. The experiment is described as follows: Binding affinity to calf thymus DNA assessed as enhancement constant by fluorescence spectroscopy. It counts as nucleic-acid assay. To be noted: Bos taurus. Summed up: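 Drug at a fixed 20 µM in 1 ml BPE buffer in a 10 mm quartz cuvette, titrated with CT-DNA at 10–200 µM base pairs. Excitation was set at each compound's own wavelength (276–319 nm). Constants came from Stern–Volmer plots of F0/F against CT-DNA concentration, with the slope taken as Ksv.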

Experiment [13] deals with Nucleic Acid. The experiment is described as follows: Binding affinity to pBS 117bp DNA by DnaseI footprinting assay. It counts as nucleic-acid assay. Summed up:
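Ligand and fragment were pre-incubated 15 min at 37 °C, then digested with DNase I at 0.001 unit/ml in 20 mM NaCl, 2 mM MgCl2, 2 mM MnCl2, pH 7.3. Products were resolved on a denaturing 8% polyacrylamide/8 M urea gel, with a G-track marker.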

Experiment [14] deals with T1, DNA topoisomerase 1 (Homo sapiens) (UniProt P11387).
T1 sequence (whole entry): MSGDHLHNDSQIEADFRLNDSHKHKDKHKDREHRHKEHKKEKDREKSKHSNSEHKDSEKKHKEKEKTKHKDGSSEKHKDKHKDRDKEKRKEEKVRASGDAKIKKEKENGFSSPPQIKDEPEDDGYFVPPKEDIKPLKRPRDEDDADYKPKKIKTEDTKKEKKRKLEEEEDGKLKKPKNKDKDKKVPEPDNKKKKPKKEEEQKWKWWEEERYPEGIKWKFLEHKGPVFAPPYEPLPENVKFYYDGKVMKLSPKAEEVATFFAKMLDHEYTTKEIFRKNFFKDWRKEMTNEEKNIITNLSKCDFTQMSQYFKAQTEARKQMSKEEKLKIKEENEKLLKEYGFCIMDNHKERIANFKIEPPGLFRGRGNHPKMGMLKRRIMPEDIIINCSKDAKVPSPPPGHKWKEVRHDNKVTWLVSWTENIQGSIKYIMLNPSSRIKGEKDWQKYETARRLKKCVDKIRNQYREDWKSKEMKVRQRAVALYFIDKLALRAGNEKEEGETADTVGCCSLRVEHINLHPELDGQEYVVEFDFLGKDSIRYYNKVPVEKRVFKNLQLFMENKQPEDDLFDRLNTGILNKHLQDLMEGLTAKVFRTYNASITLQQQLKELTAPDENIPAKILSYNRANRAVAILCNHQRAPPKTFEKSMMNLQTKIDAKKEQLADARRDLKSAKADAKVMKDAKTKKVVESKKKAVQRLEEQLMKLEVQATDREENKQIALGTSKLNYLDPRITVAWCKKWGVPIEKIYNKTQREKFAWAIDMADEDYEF
The experiment is described as follows: Inhibition of human topoisomerase 1-mediated DNA relaxation assessed as lack of nicking form by agarose gel electrophoresis. Put shortly:
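Supercoiled pUC19 (130 ng) was pre-incubated with compound at graded concentrations, or 20 or 50 µM in the cleavage assay. Human topoisomerase I (4 units) was then added for 45 min at 37 °C in 50 mM Tris pH 7.8, 50 mM KCl, 10 mM MgCl2, 1 mM DTT, 1 mM EDTA, 1 mM ATP. Camptothecin (20 µM) served as control. Samples ran on 1% agarose for 2 h at 120 V in TBE, with ethidium bromide either post-stained (relaxation) or included in the gel (cleavage).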

Experiment [15] concerns the target DNA topoisomerase 2-alpha (Homo sapiens) (UniProt P11388). In words: Inhibition of human topoisomerase 2-mediated DNA relaxation assessed as double stranded break form by agarose gel electrophoresis. Put shortly: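 Supercoiled pUC19 (130 ng) with compound at 20 or 50 µM, or etoposide as control, was incubated with human topoisomerase II (4 units) for 45 min at 37 °C in cleavage buffer. The reaction was stopped with 0.25% SDS plus proteinase K for 30 min at 50 °C. DNA forms were separated on 1% agarose containing ethidium bromide in TBE.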

For experiment [16], the system named is HT-29. The experiment is described as follows: Cell cycle arrest in human HT-29 cells at 25 uM after 24 hrs using PI staining by flow cytometry.
The test system of experiment [17] is HT-29. The experiment is described as follows: Cell cycle arrest in human HT-29 cells assessed as accumulation at G2/M phase after 24 hrs using PI staining by flow cytometry. It counts as functional, cell-based. Put shortly:
as §1

Experiment [18] has as its system HT-29. The experiment is described as follows: Cell cycle arrest in human HT-29 cells assessed as reduction of cells in G1 phase after 24 hrs using PI staining by flow cytometry. The format is functional, cell-based. Put shortly:
as §1

Experiment [19] relates to HT-29. The experiment is described as follows: Cell cycle arrest in human HT-29 cells assessed as accumulation at S phase at 25 uM after 24 hrs using PI staining by flow cytometry. It counts as functional. Put shortly:
as §1

Experiment [20] has as its system OVCAR-3. In words: Growth inhibition of human OVCAR-3 cells after 48 hrs by sulforhodamine B protein assay. It counts as functional. Conditions: OVCAR-3, 48 h. Summed up:
(§3)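 NCI 60-cell-line screen. Dose–response used at least five concentrations in 10-fold dilutions with 48 h continuous drug exposure. Growth was estimated by sulforhodamine B protein staining. GI50 is the molar concentration giving 50% growth inhibition versus control.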

For experiment [21], the system named is CAKI-1. In words: Growth inhibition of human Caki1 cells after 48 hrs by sulforhodamine B protein assay. To be noted: CAKI-1, 48 h. It counts as functional. Summed up: as §3
In general terms: In SRB staining, fixed cells bind dye roughly in proportion to their protein.

Experiment [22] relates to IGROV-1. In words: Growth inhibition of human IGROV1 cells after 48 hrs by sulforhodamine B protein assay. The format is functional. Conditions: IGROV-1, 48 h. Put shortly:
as §3

Experiment [23] relates to UO-31. In words: Growth inhibition of human UO31 cells after 48 hrs by sulforhodamine B protein assay. The format is functional. To be noted: UO-31, 48 h. Put shortly:
as §3

Experiment [24] concerns HT-29. The experiment is described as follows: Growth inhibition of human HT-29 cells after 48 hrs by sulforhodamine B protein assay. It counts as functional. Conditions: HT-29, 48 h. Summed up:
as §3

Active and inactive are the calls of the source. No cut-off for these calls is given here.

DNA topoisomerase 2-alpha (Homo sapiens), sequence (P11388 whole entry): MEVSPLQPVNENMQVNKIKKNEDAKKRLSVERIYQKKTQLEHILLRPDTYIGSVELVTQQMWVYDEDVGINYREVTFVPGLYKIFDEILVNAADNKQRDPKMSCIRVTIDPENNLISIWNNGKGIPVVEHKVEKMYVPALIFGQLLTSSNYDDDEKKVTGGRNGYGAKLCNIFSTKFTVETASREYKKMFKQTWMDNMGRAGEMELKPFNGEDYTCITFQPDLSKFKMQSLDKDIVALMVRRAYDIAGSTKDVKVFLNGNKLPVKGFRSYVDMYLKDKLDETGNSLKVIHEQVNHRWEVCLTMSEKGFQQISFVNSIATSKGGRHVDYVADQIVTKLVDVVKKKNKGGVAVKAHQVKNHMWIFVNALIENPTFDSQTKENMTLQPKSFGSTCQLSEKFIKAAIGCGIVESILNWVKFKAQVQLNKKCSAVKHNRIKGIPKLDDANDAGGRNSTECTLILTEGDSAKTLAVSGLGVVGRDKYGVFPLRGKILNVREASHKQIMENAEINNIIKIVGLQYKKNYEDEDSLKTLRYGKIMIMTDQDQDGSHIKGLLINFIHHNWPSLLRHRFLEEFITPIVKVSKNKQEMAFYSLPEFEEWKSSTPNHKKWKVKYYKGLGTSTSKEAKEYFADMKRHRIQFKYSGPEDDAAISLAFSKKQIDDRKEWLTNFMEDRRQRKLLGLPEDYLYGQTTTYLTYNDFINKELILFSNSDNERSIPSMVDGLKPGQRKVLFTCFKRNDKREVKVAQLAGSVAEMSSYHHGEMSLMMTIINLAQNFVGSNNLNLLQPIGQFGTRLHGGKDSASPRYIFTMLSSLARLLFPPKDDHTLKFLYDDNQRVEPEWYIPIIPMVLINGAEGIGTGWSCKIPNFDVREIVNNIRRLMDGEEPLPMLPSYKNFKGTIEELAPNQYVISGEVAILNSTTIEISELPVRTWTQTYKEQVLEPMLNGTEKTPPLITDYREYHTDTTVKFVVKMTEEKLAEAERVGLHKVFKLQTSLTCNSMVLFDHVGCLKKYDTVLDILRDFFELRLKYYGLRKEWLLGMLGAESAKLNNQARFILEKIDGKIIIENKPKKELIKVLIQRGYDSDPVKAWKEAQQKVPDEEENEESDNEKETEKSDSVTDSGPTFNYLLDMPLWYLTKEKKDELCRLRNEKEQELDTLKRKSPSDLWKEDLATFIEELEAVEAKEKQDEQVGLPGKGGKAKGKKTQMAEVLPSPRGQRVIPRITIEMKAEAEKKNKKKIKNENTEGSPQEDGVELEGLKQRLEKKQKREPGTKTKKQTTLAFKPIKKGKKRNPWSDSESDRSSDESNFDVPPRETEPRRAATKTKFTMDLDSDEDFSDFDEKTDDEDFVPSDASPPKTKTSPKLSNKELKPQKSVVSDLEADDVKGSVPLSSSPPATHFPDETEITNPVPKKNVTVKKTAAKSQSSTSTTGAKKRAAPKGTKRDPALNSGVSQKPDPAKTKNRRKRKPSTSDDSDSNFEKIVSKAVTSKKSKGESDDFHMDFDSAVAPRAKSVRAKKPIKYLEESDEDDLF

In general, ΔTm refers to the shift of the melting midpoint relative to a reference. As for `CN(C)CCCNC(=O)c1cc2c3cc(Cl)ccc3[nH]c2c2ncccc12`, the Activity in [1] is 26.1%; in experiment [12], 4.84 ×10³ /M. For the same compound, the result in experiment [2], in experiment [13], in [14], in experiment [15] and in experiment [16] was Active. In experiment [3], this compound had a GI50 of 9230 nM. The ΔTm was 3 °C in [4]; 7.4 °C in experiment [5]; 8.8 °C in experiment [6]; 13.2 °C in experiment [7]; 6.1 °C in experiment [8]; 9.2 °C in experiment [9]. For the same compound, the ΔTm in [10] is 20.4 °C; in experiment [11], 27.8 °C.
`CN(C)CCNC(=O)c1cc2c3ccccc3[nH]c2c2ncccc12`: the result in [17], in experiment [18], in [13], in experiment [14] and in experiment [15] was Active. Moreover, the Activity in experiment [19] is 32.6%. In addition, the GI50 was 25.4 nM in experiment [20] (read-out: GI50); 25.1 nM in experiment [20] (read-out: pGI50 (converted)); 515 nM in experiment [21] (read-out: GI50); 525 nM in experiment [21] (read-out: pGI50 (converted)); 1140 nM in experiment [22] (read-out: GI50); 1100 nM in experiment [22] (read-out: pGI50 (converted)). Further, the GI50 was 2130 nM in experiment [23] (read-out: GI50); 2090 nM in experiment [23] (read-out: pGI50 (converted)); 5270 nM in experiment [24] (read-out: GI50); 5250 nM in experiment [24] (read-out: pGI50 (converted)); 11500 nM in experiment [3]. Also, the thermal shift (ΔTm) in experiment [4] worked out at 0 °C; in [5], 3 °C; in experiment [6] it was 2.9 °C; in experiment [7], 7.3 °C; in experiment [8], 2.9 °C; in experiment [9] it was 11.8 °C. Besides, the results for the ΔTm in [10] and in experiment [11] were 14.5 °C and 18.9 °C, respectively.
Consider `COc1cc([C@@H]2c3cc4c(cc3[C@@H](O[C@@H]3O[C@@H]5CO[C@@H](C)O[C@H]5[C@H](O)[C@H]3O)[C@H]3COC(=O)[C@H]23)OCO4)cc(OC)c1O`, for which the result in experiment [15] was Active.
